Experimental data published in ChEMBL document CHEMBL3763066, “Potent μ-Opioid Receptor Agonists from Cyclic Peptides Tyr-c[D-Lys-Xxx-Tyr-Gly]: Synthesis, Biological, and Structural Evaluation” (J Med Chem, 2016).
Where a SMILES comes first, the peptide text is derived from it. Bridges are numbered along the chain shown (N, C = ends). [ ]: non-standard residue; d: D form. 2Abz = Nc1ccccc1C(=O)O; Dap = NC[C@H](N)C(=O)O

How the values were obtained:
[1] = species: Rattus norvegicus; experiment: Selectivity ratio of Ki for rat cortical DOR to Ki for rat cortical MOR
[2] = target: Kappa-type opioid receptor (Cavia porcellus, UniProt P41144); experiment: Displacement of [3H]U69,593 from guinea pig KOR after 2 hrs by liquid scintillation counting method
Sequence of Kappa-type opioid receptor (P41144 whole entry): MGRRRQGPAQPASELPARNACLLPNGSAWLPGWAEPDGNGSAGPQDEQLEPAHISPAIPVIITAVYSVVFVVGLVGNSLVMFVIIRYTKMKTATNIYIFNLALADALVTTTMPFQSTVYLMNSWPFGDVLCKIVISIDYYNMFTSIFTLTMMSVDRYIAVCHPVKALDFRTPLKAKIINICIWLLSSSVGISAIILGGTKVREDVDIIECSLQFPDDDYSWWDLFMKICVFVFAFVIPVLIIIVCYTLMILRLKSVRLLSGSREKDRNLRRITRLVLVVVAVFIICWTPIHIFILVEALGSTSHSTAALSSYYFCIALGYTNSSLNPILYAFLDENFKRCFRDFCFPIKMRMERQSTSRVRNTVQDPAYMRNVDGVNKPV

[3] = Selectivity ratio of Ki for guinea pig KOR to Ki for rat cortical MOR
Method in brief: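 KOR: guinea pig cortex and cerebellum membranes in 50 mM Tris pH 7.4, 10 mM MgCl2, 200 μM PMSF, with 2 nM [3H]U69,593, 2 h at 25 °C; U50,488 defined nonspecific binding. […] Both used GF/B filtration and scintillation counting. The ratio is Ki(KOR)/Ki(MOR).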

[4] = target: T1, Mu-type opioid receptor (Homo sapiens, UniProt P35372); experiment: Potency index, ratio of morphine EC50 to compound EC50 for human MOR
T1 sequence (P35372 whole entry): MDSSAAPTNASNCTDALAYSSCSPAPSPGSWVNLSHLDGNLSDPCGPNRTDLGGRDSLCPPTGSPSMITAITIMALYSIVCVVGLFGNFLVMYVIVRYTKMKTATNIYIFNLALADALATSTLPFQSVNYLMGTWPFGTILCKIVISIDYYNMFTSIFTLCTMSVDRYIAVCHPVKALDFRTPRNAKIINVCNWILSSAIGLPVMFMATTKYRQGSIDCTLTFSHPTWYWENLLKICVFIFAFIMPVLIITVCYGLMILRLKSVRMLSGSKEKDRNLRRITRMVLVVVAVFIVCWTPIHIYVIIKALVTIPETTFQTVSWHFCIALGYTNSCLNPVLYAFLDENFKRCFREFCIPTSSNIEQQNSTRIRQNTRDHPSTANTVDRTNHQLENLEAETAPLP
Method in brief: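 CHO cells expressing human MOR were seeded 1 day before the assay. Cells were loaded with membrane-potential blue dye in HBSS/20 mM HEPES pH 7.4 for 45 min at 37 °C, then compound was added. Fluorescence (ex 530, em 550–565 nm) was read every 3 s for 60 s, taking maximum minus minimum response. The index is morphine EC50 divided by compound EC50.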

[5] = target: Delta-type opioid receptor (Rattus norvegicus, UniProt P33533); experiment: Displacement of [3H]DPDPE from rat cortical DOR after […] by liquid scintillation counting method
Sequence of Delta-type opioid receptor (P33533 whole entry): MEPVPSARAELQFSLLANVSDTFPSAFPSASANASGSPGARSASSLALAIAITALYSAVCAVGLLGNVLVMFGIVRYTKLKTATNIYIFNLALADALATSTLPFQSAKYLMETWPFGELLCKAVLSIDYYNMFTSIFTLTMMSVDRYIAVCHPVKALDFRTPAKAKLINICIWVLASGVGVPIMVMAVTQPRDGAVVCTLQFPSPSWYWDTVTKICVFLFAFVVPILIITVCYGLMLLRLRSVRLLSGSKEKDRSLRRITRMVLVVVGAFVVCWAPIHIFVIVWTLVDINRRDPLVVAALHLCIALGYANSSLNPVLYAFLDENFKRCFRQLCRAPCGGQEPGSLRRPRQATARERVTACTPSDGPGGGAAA

[6] = target: Mu-type opioid receptor (Rattus norvegicus, UniProt P33535); experiment: Displacement of [3H]DAMGO from rat cortical MOR by liquid scintillation counting method
Sequence of Mu-type opioid receptor (Rattus norvegicus, UniProt P33535) (P33535 whole entry): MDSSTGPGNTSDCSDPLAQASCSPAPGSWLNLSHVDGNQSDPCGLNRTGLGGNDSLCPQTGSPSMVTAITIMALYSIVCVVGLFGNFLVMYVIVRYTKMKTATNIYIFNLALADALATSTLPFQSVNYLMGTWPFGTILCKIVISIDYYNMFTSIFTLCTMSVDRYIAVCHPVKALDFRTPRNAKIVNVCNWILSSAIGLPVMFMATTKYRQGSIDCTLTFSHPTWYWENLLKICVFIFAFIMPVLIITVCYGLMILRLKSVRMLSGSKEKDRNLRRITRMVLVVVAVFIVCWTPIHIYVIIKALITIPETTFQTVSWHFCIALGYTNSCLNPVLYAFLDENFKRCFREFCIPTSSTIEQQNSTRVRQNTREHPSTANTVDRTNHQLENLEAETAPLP

[7] = target: T1, Mu-type opioid receptor; assay type: cell-based, CHO

Structure (SMILES)	Ratio Ki [1]	Ki [2]	Ratio Ki [3]	Ratio EC50 [4]	Ki [5]	Ki [6]	IC50 [7]
Nc1ccccc1C(=O)NC[C@@H]1NC(=O)[C@H](NC(=O)[C@@H](N)Cc2ccc(O)cc2)CCCCNC(=O)CNC(=O)[C@H](Cc2ccc(O)cc2)NC1=O (H-Y[dK][Dap](2Abz)YG; lactam 2-C)	62	3230 nM	231				
N[C@@H](Cc1ccc(O)cc1)C(=O)N[C@@H]1CCCCNC(=O)CNC(=O)[C@H](Cc2ccc(O)cc2)NC(=O)[C@H](Cc2ccccc2)NC1=O	39	4450 nM	4520	3	39 nM	0.99 nM	2.3 nM
N=C(N)NCCC[C@@H]1NC(=O)[C@H](NC(=O)[C@@H](N)Cc2ccc(O)cc2)CCCCNC(=O)CNC(=O)[C@H](Cc2ccc(O)cc2)NC1=O	> 805	8530 nM	406		> 10000 nM	17.4 nM	131 nM
N[C@@H](Cc1ccc(O)cc1)C(=O)N[C@@H]1CCCCNC(=O)CNC(=O)[C@H](Cc2ccc(O)cc2)NC(=O)[C@H](Cc2c[nH]c3ccccc23)NC1=O	50	8160 nM	2940		99 nM	1.99 nM	24 nM
N[C@@H](Cc1ccc(O)cc1)C(=O)N[C@@H]1CCCCNC(=O)CNC(=O)[C@H](Cc2ccc(O)cc2)NC(=O)[C@H](Cc2ccc(O)cc2)NC1=O	1.5	> 10000 nM	> 324		171 nM	114 nM	70.4 nM
N[C@@H](Cc1ccc(O)cc1)C(=O)N[C@@H]1CCCCNC(=O)CNC(=O)[C@H](Cc2ccc(O)cc2)NC(=O)[C@H](Cc2cccnc2)NC1=O	658	5330 nM	1320		1280 nM	1.95 nM	11.1 nM
NC(=O)NCCC[C@@H]1NC(=O)[C@H](NC(=O)[C@@H](N)Cc2ccc(O)cc2)CCCCNC(=O)CNC(=O)[C@H](Cc2ccc(O)cc2)NC1=O	367	8430 nM	760		3320 nM	9.04 nM	66.9 nM
N[C@@H](Cc1ccc(O)cc1)C(=O)N[C@@H]1CCCCNC(=O)CNC(=O)[C@H](Cc2ccc(O)cc2)NC(=O)[C@H](Cc2ccncc2)NC1=O	247	> 10000 nM	1100		2270 nM	9.21 nM	32 nM
